Assay outcomes as filed in PubChem.
Compounds with a hit are over-represented: about 3% of the library has one in this group of screens.
UBC13 polyUb: inhibitors of human UBC13 polyubiquitin chain formation | AID 485273 | TR-FRET | P61088 | 330,000 tested, 0.47% active | inhibition, % at 20 µM; in the data active = inhibition above about 45%, passing the limit was not always enough
Target sequence (P61088 whole entry, looked up): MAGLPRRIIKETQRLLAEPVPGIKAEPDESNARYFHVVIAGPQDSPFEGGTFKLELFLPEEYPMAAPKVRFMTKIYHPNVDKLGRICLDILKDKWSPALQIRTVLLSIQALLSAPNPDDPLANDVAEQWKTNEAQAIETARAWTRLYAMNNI
MEKK2wt PB1 HTS: raises or lowers MEK5 binding to wildtype human MEKK2 PB1 domain; AID 1531; Q9Y2U5; binding response (% of control), % at 10 µM; bead flow cytometry, Alexa488-MEK5 binding to MEKK2 WT; actives lie on both sides; 290,000 tested, 1.1% active; in the data active = binding response below about 67% or above about 130%
MEKK2mut PB1 HTS: signal of MEK5 binding to mutant human MEKK2 PB1 domain | bead flow cytometry, Alexa488-MEK5 binding to MEKK2 mutant | percent response, % at 10 µM | 290,000 tested, 0.35% active | AID 1530; in the data active = percent response above about 24%, passing the limit was not always enough
Apaf-1 inh: human Apaf-1 inhibition; AID 489030; 330,000 tested, 0.71% active; reconstituted apoptosome caspase-3 activity, DEVD-Rh110 fluorescence; inhibition, % at 20 µM; O14727; active = inhibition of at least 40% at 20 µM;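 note: plate controls were DMSO wells for no effect and DEVD-CHO caspase inhibitor wells for full effect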
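Material: biochemical Apaf-1 apoptosome reconstitution. Medium: Hepes buffer, pH 7.5. Also added: cytochrome c activation, bis-DEVD rhodamine 110 substrate. Timing: 30 min compound preincubation, 50 min activation, room temperature. Measured by: rhodamine 110 fluorescence at Ex 480/Em 540 nm.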
MEKK3 PB1 HTS: modulators (inhibitors or enhancers) of MEK5 binding to human MEKK3 PB1 domain. Q99759. bead-based flow cytometry, Alexa488-MEK5 binding to MEKK3; actives lie on both sides; 0 = blocked by unlabeled MEK5, 100 = vehicle. binding response (% of control), % at 10 µM. 290,000 tested, 1.4% active. AID 1529;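 active = binding response more than 3 SD above or below the average of its plate-row segment, actives on both sides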;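 note: Alexa488 bead fluorescence after subtracting the streptavidin-only scavenger bead signal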
UCH37 inh: inhibitors of human deubiquitinating enzyme UCH37 | Q9Y5K5 | purified proteasome/UCH37, Ub-AMC cleavage fluorescence | inhibition, % (concentration not given with the values) | 330,000 tested, 0.33% active | AID 588478;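 active = mean inhibition over replicate wells above about 20%, limit read from the data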;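 note: 0% = compound-free wells with enzyme and 100% = wells lacking proteasome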
Target sequence (Q9Y5K5 whole entry, looked up): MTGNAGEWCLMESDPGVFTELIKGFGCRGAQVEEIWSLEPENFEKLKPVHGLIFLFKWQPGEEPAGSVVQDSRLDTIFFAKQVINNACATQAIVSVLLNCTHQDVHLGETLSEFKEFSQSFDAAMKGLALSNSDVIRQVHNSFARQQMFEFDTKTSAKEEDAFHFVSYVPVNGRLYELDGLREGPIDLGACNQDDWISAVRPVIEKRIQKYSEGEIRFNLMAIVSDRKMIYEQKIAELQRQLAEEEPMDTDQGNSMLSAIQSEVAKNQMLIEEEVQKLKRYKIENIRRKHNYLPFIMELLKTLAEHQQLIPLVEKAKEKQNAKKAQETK
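System: Proteasome-associated human UCH37 deubiquitinase; Input: 0.15 nM proteasome in added enzyme buffer; Also added: Ub-AMC substrate from 1 µM stock; Incubation: 30 min compound-proteasome preincubation then 25 min substrate reaction, room temperature; Detection: fluorescence, ex 355 nm, em 460 nm; Read-out: % inhibition of Ub-AMC cleavage fluorescence; Benchmarks: no-proteasome and no-compound wells.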
MEKK2wt confirm: raises or lowers MEK5 binding to wildtype human MEKK2, retest | shares compounds with MEKK3 PB1 HTS | bead flow cytometry, Alexa488-MEK5 binding to MEKK2 WT; actives lie on both sides | binding response (% of control), % at 10 µM | 5,900 tested, 2.4% active | AID 1892; in the data active = binding response below about 16% or above about 210%; inactive = in between
MEKK2mut confirm: signal of MEK5 binding to mutant human MEKK2, retest | shares compounds with MEKK3 PB1 HTS | bead flow cytometry, Alexa488-MEK5 binding to MEKK2 mutant | 5,900 tested, 2% active | AID 1893 | percent response, % at 10 µM; in the data active = percent response mostly above about 71%, no sharp cut-off; inactive = mostly below about 38%;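 note: higher means compound restores mutant binding toward wildtype level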
MEKK3-MEK5 inh: confirmation of inhibitors of MEK5 binding to human MEKK3. shares compounds with MEKK3 PB1 HTS. bead flow cytometry, Alexa488-MEK5 binding to MEKK3; active compounds read low. binding response (% of control), % at 10 µM. 5,900 tested, 1.8% active. AID 1894;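 active = binding response below 72% of control, or above a set upper limit, though filed actives all read lower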;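 note: 100% = DMSO only wells and 0% = binding blocked by excess unlabeled MEK5; lower values mean stronger disruption of MEK5 binding to MEKK3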
* marks the source's active call; other numbers are inactive results; x = no result shown; [ ] = dose if it differs, or a comment.

SMILES	UBC13 polyUb	MEKK2wt PB1 HTS	MEKK2mut PB1 HTS	Apaf-1 inh	MEKK3 PB1 HTS	UCH37 inh	MEKK2wt confirm	MEKK2mut confirm	MEKK3-MEK5 inh
COC(=O)c1ccc(S(=O)(=O)N2Cc3ccccc3C2)cc1	-7	117	1	9	135*	-1	101	8	102
O=C(COC(=O)/C=C/c1cccc(Cl)c1)NCCC1=CCCCC1	6	109	2	-3	130*	1	103	3	104
CCCn1c(N2CCN(C(=O)N3CCCCC3)CC2)nc2ccccc21	-3	2.0*[inhibitor]	-18	5	2.0*[inhibitor]	1	104	1	101
CCCC(CCC)C(=O)NNc1cc(=O)c2c(=O)n(C)c(=O)n(C)c2[nH]1	9	x	x	-6	x	x	x	x	x
CCOc1ccc(NC(=O)Nc2cccn(Cc3ccccc3)c2=O)cc1	8	99	3	16	103	-8	x	x	x
COc1ccccc1CCn1cnc2c3cc(C)ccc3n(C)c2c1=O	20	2.0*[inhibitor]	-16	25	2.0*[inhibitor]	-40	104	3	103
Cc1csc(SCC(=O)NCc2ccccc2)n1	-9	102	-1	16	101	0	x	x	x
CC(C)c1ccc(S(=O)(=O)/N=C2\C=C(NS(=O)(=O)c3ccccc3)C(=O)c3ccccc32)cc1	x	105	-6	x	104	9	x	x	x
COc1nc(NCCC2=CCCCC2)nc(OC)n1	8	107	4	2	124*	5	107	4	106
COc1ccc(C(C)=O)cc1CSc1nc2ccccc2c(=O)n1-c1cccc(C)c1	6	102	-1	-1	156*	5	98	0	105
O=C(COC(=O)CCc1c[nH]c2ccccc12)Nc1ccccc1	1	x	x	-2	x	1	x	x	x
Cc1ccc(NC(=O)NNC(=O)c2cccs2)cc1	-8	94	0	4	71*[inhibitor]	x	102	0	106
O=C(CSc1ncnc2c1cnn2-c1ccc(F)cc1)NCc1ccc2c(c1)OCO2	5	103	-2	6	106	0	x	x	x
CC1CCN(C(=O)CSc2nc(=O)n3cc(Cl)ccc3n2)CC1	-7	x	x	5	x	5	x	x	x
O=C(/C=C/Nc1ccc(Cc2ccc(N/C=C/C(=O)C(F)(F)F)cc2)cc1)C(F)(F)F	-17	102	0	6	134*	-61	103	0	102
CN1CCN(CCC(=O)Nc2ccc(C3CCCC3)cc2)CC1	8	142*	26	10	92	3	110	5	107
Cc1cc(N/N=C2/CCCc3ccccc32)nc2ccccc12	0	160*	28	6	108	x	154	28	109
Cc1ccc(C(=O)C[n+]2cccc3ccccc32)cc1	-10	86	-18	3	80*[inhibitor]	-1	101	-18	94
CCOCCCNC(=O)C(NC(=O)c1ccc2c(c1)OCO2)c1ccccc1 (centres undefined)	0	54	-14	-20	43*[inhibitor]	2	105	2	105
COC(=O)C(CSCc1ccccc1)NC(=O)CSc1nc(C)cc(=O)[nH]1 (centres undefined)	6	102	1	8	98	4	x	x	x
CC(=NO)c1ccc2[nH]ccc2c1	x	x	x	x	x	-1	x	x	x
CN(CC(=O)Nc1ccc(F)c(F)c1F)C(=O)C1CCCC1	6	x	x	-10	x	5	x	x	x
CCn1c(COc2ccc(=O)n(-c3ccccc3)n2)n[nH]c1=S	4	117	4	-16	129*	4	89	-8	94
O=C1CCCc2nc3nc4ccccc4n3cc21	x	109	4	x	108	x	x	x	x
COc1ccc(NC(=O)CC(C)=NNC(=O)C2CCCCC2)c([N+](=O)[O-])c1	x	x	x	x	x	4	x	x	x
SMILES	UBC13 polyUb	MEKK2wt PB1 HTS	MEKK2mut PB1 HTS	Apaf-1 inh	MEKK3 PB1 HTS	UCH37 inh	MEKK2wt confirm	MEKK2mut confirm	MEKK3-MEK5 inh
COCCn1c(=O)c2cc3c(=O)n(CCOC)c(=O)c3cc2c1=O	6	99	3	-15	102	4	x	x	x
COc1ccccc1NC(=O)c1c(O)c2ccccc2[nH]c1=O	8	107	10	-8	109	-138	x	x	x
Cc1ccc(NC(=O)/C(=C/c2cccc([N+](=O)[O-])c2)NC(=O)C2CCCCC2)c(C)c1	-1	2.0*[inhibitor]	-21	-18	1.0*[inhibitor]	2	107	3	103
O=C(NCc1nc(-c2ccc(C(F)(F)F)cc2)no1)Nc1cc(Cl)cc(Cl)c1	-15	179*	52*	8	136*	3	151	46	108
Cc1ccccc1OCCCC(=O)Nc1ccc(Br)cc1	-1	0.0*[inhibitor]	-21	2	0.0*[inhibitor]	5	112	8	109
CC(C(=O)Nc1ccc(N2CCOCC2)cc1)N1C(=O)NC(C)(C)C1=O (centres undefined)	0	x	x	-13	x	-1	x	x	x
COC(=O)c1ccc(OC)c(NS(=O)(=O)c2ccc(-n3cnnn3)cc2)c1	-2	92	-4	-7	100	2	x	x	x
FC(F)(F)c1nnc2ccc(N3CCCCCC3)nn12	-2	91	-14	9	81*[inhibitor]	7	98	-2	100
Cc1cccc(C(=O)Nc2sc3c(c2C(=O)O)CCC3)c1	21	84	-14	-15	75*[inhibitor]	7	96	-8	98
CN1CCN(c2ccc(C(F)(F)F)cc2NC(=O)Nc2ccccc2)CC1	22	150*	18	10	109	7	159	39	110
O=C(O)c1c(C(=O)O)c(-c2ccc(Cl)c(Cl)c2)n2c1CSC2	-5	97	-2	15	96	3	x	x	x
